Test results taken from ChEMBL document CHEMBL1133094 (J Med Chem, 2000).

Tests used:
[1] = target: D(1A) dopamine receptor (Rattus norvegicus, UniProt P18901); test: Binding Affinity was determined against Dopamine receptor D1 in rat striatal membranes using [3H]- SCH 23390 radioligand.; type: cell membranes, Striatum, Membrane
How it was run: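 Competition binding with rat striatal membranes as tissue source, reported as pKi. The labelled site is the D1-like family (D1 and D5 subtypes), not D1 alone. All compounds were tested as racemates.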

[2] = target: D(2) dopamine receptor (Rattus norvegicus, UniProt P61169); test: Binding Affinity was determined against Dopamine receptor D2 in rat striatal membranes using [3H]- spiperone radioligand.; type: cell membranes, Striatum, Membrane
Chain of D(2) dopamine receptor (P61169 whole entry): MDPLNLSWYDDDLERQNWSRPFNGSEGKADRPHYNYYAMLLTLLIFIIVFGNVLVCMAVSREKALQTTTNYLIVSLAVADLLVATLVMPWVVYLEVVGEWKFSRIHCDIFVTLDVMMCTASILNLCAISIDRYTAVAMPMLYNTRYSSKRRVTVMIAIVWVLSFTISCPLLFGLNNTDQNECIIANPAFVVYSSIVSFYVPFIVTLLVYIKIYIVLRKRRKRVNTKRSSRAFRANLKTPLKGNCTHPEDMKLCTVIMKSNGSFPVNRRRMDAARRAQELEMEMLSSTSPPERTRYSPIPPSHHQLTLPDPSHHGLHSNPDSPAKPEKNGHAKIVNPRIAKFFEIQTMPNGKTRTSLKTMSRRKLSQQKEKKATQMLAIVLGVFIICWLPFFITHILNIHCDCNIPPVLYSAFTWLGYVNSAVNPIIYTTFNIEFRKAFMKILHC

Chain of D(1A) dopamine receptor (P18901 whole entry): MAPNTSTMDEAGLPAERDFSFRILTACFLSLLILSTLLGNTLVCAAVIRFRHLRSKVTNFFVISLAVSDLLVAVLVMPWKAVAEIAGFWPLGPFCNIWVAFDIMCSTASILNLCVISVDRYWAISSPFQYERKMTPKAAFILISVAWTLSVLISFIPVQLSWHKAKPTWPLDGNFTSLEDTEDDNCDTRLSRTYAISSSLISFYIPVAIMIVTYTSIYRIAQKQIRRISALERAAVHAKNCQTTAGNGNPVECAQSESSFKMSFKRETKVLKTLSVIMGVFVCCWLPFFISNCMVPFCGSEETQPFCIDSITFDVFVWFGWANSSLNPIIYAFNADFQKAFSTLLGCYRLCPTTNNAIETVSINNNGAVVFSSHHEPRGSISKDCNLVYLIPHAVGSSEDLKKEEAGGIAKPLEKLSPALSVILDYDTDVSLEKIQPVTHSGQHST

SMILES | Ki [1] [µM] | Ki [2] [µM]
CCCN1CCc2c(Br)ccc(O)c2C1Cc1cc(OC)ccc1Br (centres undefined) | 7.41 | > 10
COc1ccc(Br)c(CC2c3c(O)ccc(Br)c3CCN2C)c1 (centres undefined) | 0.389 | > 10
COc1cc2c3c(c1)Oc1ccccc1CC3N(C)CC2 (centres undefined) | 4.27 | 9.33
CCCN1CCc2cc(O)cc3c2C1Cc1ccccc1O3 (centres undefined) | > 10 | > 10
CN1CCc2cc(O)cc3c2C1Cc1ccccc1O3 (centres undefined) | 2.88 | 0.275
CCN1CCc2c(Br)ccc(O)c2C1Cc1cc(OC)ccc1Br (centres undefined) | 1.55 | > 10
CN1CCc2cccc3c2C1Cc1cc(O)ccc1O3 (centres undefined) | 4.79 | 0.724
COc1ccc2c(c1)CC1c3c(ccc(Br)c3CCN1C)O2 (centres undefined) | 7.59 | 0.851
COc1cc(Br)c2c(c1)CCN(C)C2Cc1ccccc1O (centres undefined) | 11.7 | 7.08
CCN1CCc2cc(OC)cc(Br)c2C1Cc1ccccc1O (centres undefined) | 3.02 | 3.09
CCCN1CCc2c(Br)ccc3c2C1Cc1cc(OC)ccc1O3 (centres undefined) | 2.45 | > 10
COc1cc(Br)cc2c1C(Cc1ccccc1O)N(C)CC2 (centres undefined) | 1.7 | 1.82
CCN1CCc2cc(Br)cc(OC)c2C1Cc1ccccc1O (centres undefined) | 5.62 | 2.19
CCN1CCc2cc(O)cc3c2C1Cc1ccccc1O3 (centres undefined) | 3.47 | 6.46

Next, values leading:

Ki [1] [µM] | Ki [2] [µM] | SMILES
6.76 | > 10 | CCN1CCc2cccc3c2C1Cc1cc(O)ccc1O3 (centres undefined)
> 10 | 8.51 | CCN1CCc2cc(OC)cc3c2C1Cc1ccccc1O3 (centres undefined)
5.25 | 1.23 | COc1ccc2c(c1)CC1c3c(cccc3O2)CCN1C (centres undefined)
> 10 | > 10 | CCCN1CCc2cccc3c2C1Cc1cc(O)ccc1O3 (centres undefined)
> 10 | 3.47 | CCCN1CCc2cc(OC)cc3c2C1Cc1ccccc1O3 (centres undefined)
> 10 | 1.86 | CCN1CCc2cccc3c2C1Cc1cc(OC)ccc1O3 (centres undefined)
3.89 | > 10 | CCCN1CCc2cccc3c2C1Cc1cc(OC)ccc1O3 (centres undefined)
3.47 | > 10 | CCN1CCc2c(Br)ccc3c2C1Cc1cc(OC)ccc1O3 (centres undefined)
